According to BindingDB's records for doi:10.1016/j.ejmech.2009.05.023 (Sun Yat-Sen University, 2009):

Molecular target: T1, Polyphenol oxidase 2 (Agaricus bisporus, UniProt O42713)
T1 sequence (O42713 whole entry): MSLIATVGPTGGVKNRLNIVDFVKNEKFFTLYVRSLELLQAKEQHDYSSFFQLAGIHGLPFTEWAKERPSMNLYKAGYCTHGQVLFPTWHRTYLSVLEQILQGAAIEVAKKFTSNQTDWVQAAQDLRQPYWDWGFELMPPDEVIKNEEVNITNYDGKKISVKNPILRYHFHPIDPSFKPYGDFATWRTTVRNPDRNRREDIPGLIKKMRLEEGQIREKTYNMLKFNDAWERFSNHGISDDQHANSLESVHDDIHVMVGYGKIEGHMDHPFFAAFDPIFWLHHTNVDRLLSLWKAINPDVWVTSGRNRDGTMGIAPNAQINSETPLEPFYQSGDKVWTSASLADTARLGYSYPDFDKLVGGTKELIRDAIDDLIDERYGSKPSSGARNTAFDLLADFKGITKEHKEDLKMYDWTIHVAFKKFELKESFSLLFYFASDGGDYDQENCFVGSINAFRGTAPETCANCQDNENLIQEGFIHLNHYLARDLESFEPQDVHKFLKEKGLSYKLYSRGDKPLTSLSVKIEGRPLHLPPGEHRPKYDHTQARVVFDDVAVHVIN
Experiment: Inhibition of mushroom tyrosinase
Outline: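 Mushroom tyrosinase diphenolase assay: 1 mL reaction with 0.5 mM L-DOPA in 50 mM sodium phosphate buffer, pH 6.8, enzyme final 0.5 mg/mL, 25 °C. Compounds dissolved in DMSO (2.0% final); DMSO-only controls run. Dopachrome formation followed at 475 nm for 1 min. IC50 interpolated from dose–response curves; means of three experiments.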

| Structure (SMILES) | IC50 |
| --- | --- |
| O=c1cc(O)[nH]c(=O)[nH]1 [Barbituric acid] | > 200 µM |
| CCCCOCCOc1ccc(Cc2c(O)[nH]c(=O)[nH]c2=O)cc1 [5-(4-(2-Butoxyethoxy)benzyl)pyrimidine-2,4,6(1H,3H,5H)-trione] | > 200 µM |
| Oc1cc(O)nc(S)n1 [Thiobarbituric] | > 200 µM |
| COCCOCCOc1ccc(Cc2c(O)[nH]c(=O)[nH]c2=O)cc1 [5-(4-(2-(2-Methoxyethoxy)ethoxy)benzyl)pyrimidine-2,4,6(1H,3H,5H)trione] | > 200 µM |
| COCCCCOc1ccc(Cc2c(O)[nH]c(=S)[nH]c2=O)cc1 [5-(4-(4-Methoxybutoxy)benzyl)-2-thioxodihydropyrimidine-4,6(1H,5H)-dione] | > 200 µM |
| O=c1[nH]c(O)c(Cc2ccc(O)cc2)c(=O)[nH]1 [5-(4-Hydroxybenzyl)pyrimidine-2,4,6(1H,3H,5H)-trione] | > 200 µM |
| COCCOc1ccc(Cc2c(O)[nH]c(=O)[nH]c2=O)cc1 [5-(4-(2-Methoxyethoxy)benzyl)pyrimidine-2,4,6(1H,3H,5H)-trione] | > 200 µM |
| O=c1[nH]c(O)c(Cc2ccc(OCCO)cc2)c(=O)[nH]1 [5-(4-(2-Hydroxyethoxy)benzyl)pyrimidine-2,4,6(1H,3H,5H)-trione] | > 200 µM |
